We go through 2 compounds from paper PMC5774476 (Drug Design, Development and Therapy, 2018).

The structures appear in SMILES notation. Read-outs that look alike come from different tables or passages of the source.

The subject of one series is WiDR cells. Nature of the series: MTT cytotoxicity assay on WiDR colorectal cancer cells. The class given is cell-based. To be noted: for IC50: Homo sapiens, WiDr, 24 h; for SI (selectivity index): ratio of IC50 in Vero versus that in WiDR cells, selective if >3. The procedure, abridged: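 WiDR cells grown in RPMI 1640 with 0.1 mg/mL streptomycin (5% CO2, 37°C); confluent cells seeded 1×10^4/well for 24 h, then exposed 24 h to test compound (1% DMSO solution diluted in medium) at 3.906–500 µg/mL. MTT 4 h, formazan dissolved overnight in 10% SDS/0.01 N HCl, A595. Viability vs untreated and cell-free controls; IC50 by probit, mean of three experiments; SI = Vero IC50/WiDR IC50.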

The conditions of series [1]: IC50 slightly higher than that of chloroquine; cited from earlier work.

Turning to `COc1cccc2c1C(=O)c1c(O)c3c(c(O)c1C2=O)C[C@@](O)(C(=O)CO)C[C@@H]3O[C@H]1C[C@H](N)[C@H](O)[C@H](C)O1` [Doxorubicin, doxorubicin, reference compound], the IC50 in the series with WiDR cells (read-out: IC50 (µM) WiDR) turned out to be 3.04 ± 0.184 µM; with WiDR cells (read-out: IC50 (µg/mL) WiDR) it was 1.65 ± 0.19 µg/mL. Besides, the “SI (selectivity index)” value in the series on WiDR cells was 49.38.
For the compound `O=c1c2ccc(O)cc2oc2c(O)c(O)ccc12` [Compound 5, 3,4,6-trihydroxyxanthone], the IC50 with WiDR cells (read-out: IC50 (µM) WiDR) came out at 37.8 ± 10.6 µM; in the series with WiDR cells (read-out: IC50 (µg/mL) WiDR) it was 9.23 ± 2.58 µg/mL. For the same compound, the “cytotoxicity category (CSIR criteria)” value with WiDR cells (WiDR cell line) is on record as “moderate (moderate (6.25 µg/mL < mean IC50 <15 µg/mL))”. Also, the “cytotoxic activity (in words)” value in the series on WiDR cells (WiDR cells, MTT) is “exhibited cytotoxic activity”. Besides, the entries for the “SI (selectivity index)” value in the series on WiDR cells and with WiDR cells (listed as compound 5) were 66.39 and 66.40, respectively. Also, in series [1], the antimalarial activity result is on record as “good antimalarial activity”.
